The text below walks through data of ChEMBL document CHEMBL3994574, “Novel hamamelitannin analogues for the treatment of biofilm related MRSA infections-A scaffold hopping approach” (Eur J Med Chem, 2017).

As a reminder, the inhibition is the drop in the measured response relative to a control, in per cent. The pEC50 is −log10 of the EC50, conventionally taken in molar units.

Structures are written as SMILES. pEC50: −log10 of the molar value.

Data set [1] has as its system Staphylococcus aureus subsp. aureus Mu50. Description: Inhibition of quorum sensing system in methicillin-resistant Staphylococcus aureus Mu50 assessed as potentiation of vancomycin-mediated reduction in CFU/biofilm at 100 uM after 24 hrs (reference value: 30 +/- 14%).
Data set [2] is described as follows: Inhibition of quorum sensing system in methicillin-resistant Staphylococcus aureus Mu50 assessed as potentiation of vancomycin-mediated reduction in CFU/biofilm preincubated for 20 hrs followed by vancomycin addition measured after 24 hrs. On the set-up: species or system Staphylococcus aureus subsp. aureus Mu50.
Data set [3] has as its system Staphylococcus aureus subsp. aureus Mu50. Briefly: Inhibition of quorum sensing system in methicillin-resistant Staphylococcus aureus Mu50 assessed as potentiation of vancomycin-mediated reduction in CFU/biofilm at 100 uM preincubated for 20 hrs followed by vancomycin addition measured after 24 hrs (reference value: 30 +/- 14%).
The test system of a further data set is Staphylococcus aureus. Description: Growth inhibition of methicillin-resistant Staphylococcus aureus Mu50 after 20 hrs by broth microdilution method. In outline:
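MRSA Mu50 grown in Mueller-Hinton broth at 37 °C, aerobic. MIC found in triplicate in flat-bottom 96-well plates, using a procedure from earlier work. Highest concentration tested was […].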
On the technique in general: In broth dilution the organism is exposed to a series of concentrations in liquid medium.

A short description of data set [4]: Inhibition of quorum sensing system in methicillin-resistant Staphylococcus aureus Mu50 assessed as potentiation of vancomycin-mediated reduction in CFU/biofilm after 24 hrs. On the set-up: species or system Staphylococcus aureus subsp. aureus Mu50.

As for `O=C(NC[C@@H]1CO[C@H](CNC(=O)c2ccccc2Cl)CO1)c1ccccc1`, the values for the inhibition in data set [1] and in data set [3] were 91% and 95%, respectively. In addition, the pEC50 in data set [2] is 5.25; in data set [4], 4.88. Besides, the MIC against Staphylococcus aureus is > 500 µM.

For `O=C(NC[C@@H]1C[C@H](CNC(=O)c2ccccc2Cl)CN1)c1ccccc1`, the inhibition in data set [1] is 50%; in data set [3] it was 54%. Besides, the MIC against Staphylococcus aureus was > 500 µM.

For the compound `O=C(NC[C@]1(O)CO[C@H](CNC(=O)c2ccccc2Cl)[C@H]1O)c1ccccc1`, the inhibition came out at 92% in data set [1] and 88% in data set [3]. In addition, the pEC50 in data set [2] is 6.41; in data set [4], 5.10. For the same compound, the MIC against Staphylococcus aureus is > 500 µM.

For the compound `O=C(NC[C@H]1CN(C(=O)c2ccccc2)CCO1)c1ccccc1Cl`, the inhibition in data set [1] is 51%; in data set [3] it was -6%. Besides, the MIC with Staphylococcus aureus was > 500 µM.

Turning to `O=C(NC[C@@H]1O[C@H](CNC(=O)c2ccccc2Cl)[C@@H](O)[C@H]1O)c1ccccc1`, the inhibition came out at 95% in data set [1] and 93% in data set [3]. Moreover, the pEC50 in data set [2] is 5.59; in data set [4] it was 5.43. In addition, the MIC in the data set on Staphylococcus aureus was > 500 µM.

Take `O=C(NC[C@H]1CN(C(=O)c2ccccc2Cl)CCO1)c1ccccc1`: the inhibition in data set [1] was 41%; in data set [3], -7%. Further, the MIC in the data set on Staphylococcus aureus is > 500 µM.

Take `O=C(NC[C@]1(O)CO[C@H](CNC(=O)c2ccccc2Cl)C1)c1ccccc1`: the inhibition was determined as 65% in data set [1] and 21% in data set [3]. Further, in the data set on Staphylococcus aureus, the MIC was > 500 µM.

For the compound `O=C(OC[C@H]1OC(O)[C@@](O)(COC(=O)c2cc(O)c(O)c(O)c2)[C@@H]1O)c1cc(O)c(O)c(O)c1` (stereo not given in full) [HAMAMELITANNIN], the inhibition in data set [1] and in data set [3] was 57% throughout. Further, the figures for the pEC50 in data set [2] and in data set [4] were 3.84 and 3.78, respectively. For the same compound, in the data set with Staphylococcus aureus, the MIC was > 500 µM.

For the compound `O=C(NC[C@@H]1CN[C@H](CNC(=O)c2ccccc2Cl)C1)c1ccccc1`, the inhibition in data set [1] was 47%; in data set [3], 62%. Also, the MIC in the data set with Staphylococcus aureus is > 500 µM.
